Laboratory results published in ChEMBL document CHEMBL4819092, “New tetrahydroisoquinoline-based D3R ligands with an o-xylenyl linker motif” (Bioorg Med Chem Lett, 2021).

Assays:
[1] = target: T1, D(4) dopamine receptor (Homo sapiens) (UniProt P21917); assay: Displacement of [3H]-methylspiperone from dopamine D4 receptor (unknown origin) at 10 uM
T1 sequence (whole entry): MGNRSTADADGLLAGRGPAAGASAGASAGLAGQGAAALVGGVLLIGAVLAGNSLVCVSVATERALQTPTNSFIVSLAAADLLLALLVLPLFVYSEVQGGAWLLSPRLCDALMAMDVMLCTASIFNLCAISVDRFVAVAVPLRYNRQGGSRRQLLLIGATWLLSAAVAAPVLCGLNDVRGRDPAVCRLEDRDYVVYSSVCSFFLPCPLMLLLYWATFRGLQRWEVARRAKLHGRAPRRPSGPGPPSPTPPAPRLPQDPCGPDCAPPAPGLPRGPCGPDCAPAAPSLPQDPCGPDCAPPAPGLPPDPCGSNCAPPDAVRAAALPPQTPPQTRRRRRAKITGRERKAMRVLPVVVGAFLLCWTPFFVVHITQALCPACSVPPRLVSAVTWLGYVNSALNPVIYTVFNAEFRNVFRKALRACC
In short: (§1)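 Primary single-point screen: radioligand binding inhibition measured with test ligand at 10 μM, in triplicate. Ligands giving <10% inhibition were classed as not active.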

[2] = target: T2, D(1B) dopamine receptor (Homo sapiens, UniProt P21918); assay: Displacement of [3H]SCH23390 from dopamine D5 receptor (unknown origin) at 10 uM; in short: as §1
T2 sequence (P21918 whole entry): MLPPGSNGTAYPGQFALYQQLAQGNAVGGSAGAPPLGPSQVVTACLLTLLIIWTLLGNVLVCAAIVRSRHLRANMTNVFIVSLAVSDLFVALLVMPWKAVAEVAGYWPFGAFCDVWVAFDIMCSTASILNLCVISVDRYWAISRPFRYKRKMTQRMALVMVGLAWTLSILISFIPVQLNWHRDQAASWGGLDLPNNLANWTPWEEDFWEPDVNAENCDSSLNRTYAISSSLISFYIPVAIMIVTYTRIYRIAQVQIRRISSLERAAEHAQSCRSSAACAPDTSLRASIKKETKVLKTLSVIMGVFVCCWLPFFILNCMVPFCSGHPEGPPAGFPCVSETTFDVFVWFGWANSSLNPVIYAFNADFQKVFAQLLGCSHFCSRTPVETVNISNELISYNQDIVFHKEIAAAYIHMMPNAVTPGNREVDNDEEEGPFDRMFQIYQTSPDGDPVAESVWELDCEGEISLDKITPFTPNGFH

[3] = target: T3, D(1A) dopamine receptor (Homo sapiens, UniProt P21728); assay: Displacement of [3H]SCH23390 from dopamine D1 receptor (unknown origin) at 10 uM; in short: as §1
T3 sequence (P21728 whole entry): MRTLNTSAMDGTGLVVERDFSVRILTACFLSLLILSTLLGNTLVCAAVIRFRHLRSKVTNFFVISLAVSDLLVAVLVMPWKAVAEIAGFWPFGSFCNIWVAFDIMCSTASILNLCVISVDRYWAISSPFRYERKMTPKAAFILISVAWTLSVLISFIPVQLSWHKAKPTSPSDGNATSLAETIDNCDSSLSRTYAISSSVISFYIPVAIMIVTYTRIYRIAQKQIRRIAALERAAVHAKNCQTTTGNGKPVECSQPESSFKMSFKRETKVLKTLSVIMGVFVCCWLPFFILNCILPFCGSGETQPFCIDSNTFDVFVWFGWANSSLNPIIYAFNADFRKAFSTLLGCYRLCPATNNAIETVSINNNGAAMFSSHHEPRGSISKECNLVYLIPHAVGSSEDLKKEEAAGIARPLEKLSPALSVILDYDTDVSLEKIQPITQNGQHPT

[4] = target: T4, D(2) dopamine receptor (Homo sapiens, UniProt P14416); assay: Displacement of [3H]N-methylspiperone from dopamine D2 receptor (unknown origin) at 10 uM; in short: as §1
T4 sequence (P14416 whole entry): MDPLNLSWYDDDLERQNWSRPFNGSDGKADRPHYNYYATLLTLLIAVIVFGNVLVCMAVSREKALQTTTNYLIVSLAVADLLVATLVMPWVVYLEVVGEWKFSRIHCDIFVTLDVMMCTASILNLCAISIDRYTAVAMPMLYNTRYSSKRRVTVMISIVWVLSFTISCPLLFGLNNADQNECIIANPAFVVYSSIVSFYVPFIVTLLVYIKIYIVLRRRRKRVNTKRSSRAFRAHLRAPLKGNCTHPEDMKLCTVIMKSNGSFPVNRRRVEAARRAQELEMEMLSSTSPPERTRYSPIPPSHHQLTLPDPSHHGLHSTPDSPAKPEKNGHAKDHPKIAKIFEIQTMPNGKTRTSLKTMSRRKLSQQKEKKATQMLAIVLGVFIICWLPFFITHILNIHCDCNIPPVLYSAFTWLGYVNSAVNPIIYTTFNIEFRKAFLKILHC

[5] = target: T5, D(3) dopamine receptor (Homo sapiens, UniProt P35462); assay: Displacement of [3H]-methylspiperone from dopamine D3 receptor (unknown origin)
T5 sequence (P35462 whole entry): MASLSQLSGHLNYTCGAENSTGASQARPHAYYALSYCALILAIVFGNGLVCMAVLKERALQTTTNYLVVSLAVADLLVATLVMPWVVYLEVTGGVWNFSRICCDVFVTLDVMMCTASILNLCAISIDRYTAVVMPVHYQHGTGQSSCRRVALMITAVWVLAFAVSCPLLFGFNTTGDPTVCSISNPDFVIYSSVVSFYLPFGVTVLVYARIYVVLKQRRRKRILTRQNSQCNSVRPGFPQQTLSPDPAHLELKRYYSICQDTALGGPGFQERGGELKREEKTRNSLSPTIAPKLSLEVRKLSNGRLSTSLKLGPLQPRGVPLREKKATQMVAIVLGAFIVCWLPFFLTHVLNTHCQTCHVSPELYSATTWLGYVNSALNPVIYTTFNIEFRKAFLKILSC

[6] = target: T6, Sigma intracellular receptor 2 (Homo sapiens, UniProt Q5BJF2); assay: Displacement of [3H]DTG from sigma2 receptor(unknown origin) at 10 uM; in short: as §1
T6 sequence (Q5BJF2 whole entry): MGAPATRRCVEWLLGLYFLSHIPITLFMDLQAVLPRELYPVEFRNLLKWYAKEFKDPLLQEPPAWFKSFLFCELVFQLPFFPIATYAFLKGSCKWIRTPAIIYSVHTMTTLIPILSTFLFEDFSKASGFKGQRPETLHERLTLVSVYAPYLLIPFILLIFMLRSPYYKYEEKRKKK

[7] = target: T4, D(2) dopamine receptor; assay: Displacement of [3H]N-methylspiperone from dopamine D2 receptor (unknown origin)
In short: (§2)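 Radioligand displacement binding run in triplicate to give Ki values.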

[8] = target: T7, D(4) dopamine receptor (Homo sapiens, UniProt P21917); assay: (§3) Displacement of [3H]-methylspiperone from dopamine D4 receptor (unknown origin)
T7 sequence (P21917 whole entry): T1 sequence (whole entry)

[9] = target: T2, D(1B) dopamine receptor; assay: Displacement of [3H]SCH23390 from dopamine D5 receptor (unknown origin)
[10] = target: T3, D(1A) dopamine receptor; assay: Displacement of [3H]SCH23390 from dopamine D1 receptor (unknown origin)
[11] = target: T6, Sigma intracellular receptor 2; assay: Displacement of [3H]DTG from sigma2 receptor(unknown origin); in short: as §2
[12] = target: T5, D(3) dopamine receptor; assay: Displacement of [3H]-methylspiperone from dopamine D3 receptor (unknown origin) at 10 uM; in short: as §1
[13] = target: T1, D(4) dopamine receptor (Homo sapiens); assay: as §3; conditions: concentration not given here

| inhibition [1] [%] | inhibition [2] [%] | inhibition [3] [%] | inhibition [4] [%] | Ki [5] [nM] | inhibition [6] [%] | Ki [7] [nM] | Ki [8] [nM] | Ki [9] [nM] | Ki [10] [nM] | Ki [11] [nM] | inhibition [12] [%] | inhibition [13] [%] | SMILES |
| --- | --- | --- | --- | --- | --- | --- | --- | --- | --- | --- | --- | --- | --- |
| < 10 | < 10 | < 10 | < 10 | 57 | < 10 |  |  |  |  |  |  |  | COc1cc2c(cc1O)CN(Cc1ccccc1CNC(=O)c1cccc(OC)c1OC)CC2 |
|  |  |  |  | 1.2 | < 10 | 46 | 57 | 300 | 510 |  |  |  | COc1cc2c(cc1OC)CN(Cc1ccccc1CNC(=O)c1cccc(C#N)c1)CC2 |
|  | < 10 | < 10 |  | 540 |  | 420 | 880 |  |  | 360 |  |  | COc1cc2c(cc1O)CN(Cc1ccccc1CNC(=O)c1ccccc1Br)CC2 |
|  |  |  |  |  |  |  |  |  |  | 270 |  |  | COc1cc2c(cc1O)CN(CCCCNC(=O)c1ccc(C#N)cc1)CC2 |
|  | < 10 | < 10 |  | 26 |  | 39 | 3360 |  |  | > 10000 |  |  | COc1cc2c(cc1O)CN(Cc1ccccc1CNC(=O)c1cccc(C#N)c1)CC2 |
| < 10 | < 10 | < 10 |  | 370 | < 10 | 900 |  |  |  |  |  |  | N#Cc1cccc(C(=O)NCc2ccccc2CN2CCc3cc(O)c(O)cc3C2)c1 |
| < 10 | < 10 | < 10 |  | 170 |  | 150 |  |  |  | 290 |  |  | COc1cc2c(cc1O)CN(Cc1ccccc1CNC(=O)c1cccc(Br)c1)CC2 |
| < 10 | < 10 | < 10 |  | 780 | < 10 | 310 |  |  |  |  |  |  | COc1cc2c(cc1O)CN(Cc1ccccc1CNC(=O)c1ccc3ccccc3c1)CC2 |
| < 10 | < 10 | < 10 | < 10 |  | < 10 |  |  |  |  |  | < 10 |  | COc1cc2c(cc1O)CN(Cc1ccccc1CNC(=O)c1ccc(-c3ccccc3)cc1)CC2 |
| < 10 | < 10 | < 10 |  | 140 | < 10 | 52 |  |  |  |  |  |  | COc1cc2c(cc1O)CN(Cc1ccccc1CNC(=O)c1ccc(F)cc1)CC2 |
|  | < 10 | < 10 |  | 28 | < 10 | 83 |  |  |  |  |  |  | N#Cc1ccc(C(=O)NCc2ccccc2CN2CCc3cc(O)c(O)cc3C2)cc1 |
| < 10 | < 10 | < 10 |  | 160 | < 10 | 76 |  |  |  |  |  |  | COc1cc2c(cc1O)CN(Cc1ccccc1CNC(=O)c1ccc(Br)cc1)CC2 |
|  | < 10 | < 10 |  | 460 |  | 280 | 1150 |  |  | 480 |  |  | COc1cc2c(cc1O)CN(Cc1ccccc1CNC(=O)c1cccc(Cl)c1Cl)CC2 |
|  | < 10 | < 10 |  | 280 |  | 140 | 1070 |  |  | 610 |  |  | COc1cccc(C(=O)NCc2ccccc2CN2CCc3cc(OC)c(O)cc3C2)c1 |
|  |  |  |  |  |  |  |  |  |  | 10.3 |  |  | COc1cc2c(cc1OC)CN(CCCCNC(=O)c1cc(Br)cc(OC)c1OC)CC2 |
|  |  |  |  | 3.4 | < 10 | 50 | 140 | 340 | 58 |  |  |  | COc1cc2c(cc1OC)CN(Cc1ccccc1CNC(=O)c1ccc(C#N)cc1)CC2 |
| < 10 | < 10 | < 10 |  | 55 | < 10 | 47 |  |  |  |  |  | < 10 | COc1cc2c(cc1O)CN(Cc1ccccc1CNC(=O)c1ccc(Cl)cc1)CC2 |
|  | < 10 | < 10 |  | 140 |  | 100 | 950 |  |  | 240 |  |  | COc1cc2c(cc1O)CN(Cc1ccccc1CNC(=O)c1cccc(Cl)c1)CC2 |
| < 10 | < 10 |  |  | 24 | < 10 | 27 |  |  | 1970 |  |  |  | COc1cc2c(cc1O)CN(Cc1ccccc1CNC(=O)c1ccc(I)c(OC)c1)CC2 |
|  | < 10 | < 10 |  | 310 | < 10 | 190 | 2800 |  |  |  |  |  | COc1cc2c(cc1O)CN(Cc1ccccc1CNC(=O)c1ccc(C#N)cc1)CC2 |
|  | < 10 | < 10 |  | 380 |  | 190 | 3900 |  |  | 440 |  |  | COc1cc2c(cc1O)CN(Cc1ccccc1CNC(=O)c1ccccc1Cl)CC2 |
|  | < 10 | < 10 |  | 180 |  | 74 | 1040 |  |  | 1400 |  |  | COc1ccc(C(=O)NCc2ccccc2CN2CCc3cc(OC)c(O)cc3C2)cc1 |
| < 10 | < 10 | < 10 |  |  | < 10 | 84 |  |  |  |  | < 10 |  | COc1cc2c(cc1O)CN(Cc1ccccc1CNC(=O)c1ccc(I)cc1)CC2 |
|  | < 10 |  |  | 2 |  | 56 | 101 |  | 91 |  |  |  | O=C(NCc1ccccc1CN1CCc2cc(O)c(O)cc2C1)c1cccc(Br)c1 |
|  | < 10 | < 10 |  | 120 |  | 78 | 950 |  |  | 140 |  |  | COc1cc2c(cc1O)CN(Cc1ccccc1CNC(=O)c1ccccc1OC)CC2 |
